Screening results: PubChem, several laboratories
HSP90 refold inh: HSP90 refolding inhibition in rabbit reticulocyte lysate; luciferase refolding luminescence, 3 h; 290,000 compounds, 0.91% hits; AID 1789; inhibition, % at 5.6 µM;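 active means inhibition above the screen-wide mean plus 3 SD, computed separately per campaign, cut at about 16% in these data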;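 further: inhibitors lower the luminescence because luciferase stays unfolded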
STAT3 blocker: reduces IL-6 driven STAT3 reporter signal | U3A cells, IL-6 STAT3-luciferase reporter, luminescence; host cell line lacks STAT1 | 190,000 compounds, 0.89% hits | inhibition, % at 5.5 µM;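 active means inhibition above the mean inhibition across all screened compounds plus 3 SD, cut at about 44% in these data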
PPC-1+TRAIL kill: compounds killing PPC-1 cancer cells with TRAIL present (potentiator screen, no TRAIL-free arm) | PPC-1 cells + TRAIL, ATPLite viability luminescence | cell killing (% activity), % at 4 µM or 5 µM | 220,000 compounds, 0.41% hits | AID 1443;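 active means cell killing above 50% in the first pass at 4 µM, then a duplicate retest at 5 µM averaging 50% or more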
STAT3 act-1: increases IL-6 driven STAT3 reporter signal; U3A cells, IL-6 STAT3-luciferase reporter, luminescence; 100% = signal with IL-6 EC80 alone; activation (% of control), % at 5.6 µM; 190,000 compounds, 0.91% hits; AID 871;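 active means activation above the screen-wide mean of compound activation plus 3 SD, cut at about 130% in these data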
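Test system: human U3A cells carrying STAT3-luciferase construct; control set: IL-6-only wells as 100% reference; timing: compound pre-incubation 1 h before IL-6, then 6 h stimulation at 37 °C; also added: IL-6 stimulus at 33 ng/mL final; evaluation: % activation versus median of IL-6-stimulated wells; detection: reporter luminescence signal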
TRAIL sens C8: caspase-8 TRAIL sensitization; inhibition (viability loss, TRAIL sensitization), % at 10 µM; 360,000 compounds, 1% hits; NB7+C8 cells + TRAIL, ATPlite viability luminescence;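 active means compounds causing at least 50% loss of cell viability in the single-dose screen, relative to plate controls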
STAT1 inh: reduces IFN-gamma driven STAT1 reporter signal; NIH 3T3 STAT1-luciferase reporter, luminescence; inhibition, % at 5.5 µM; 200,000 compounds, 0.35% hits; AID 920;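 active means inhibition above a set limit, the mean inhibition across all tested compounds plus 3 SD, cut at about 34% in these data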
STAT3 act-2: STAT3 activation, confirmation assay; shares compounds with STAT3 act-1; U3A STAT3-luciferase reporter, IL-6 potentiation, luminescence; U3A cells lack STAT1; 100 means same as IL-6 alone; potentiation (% of control), % at 5.7 µM; 1,200 compounds, 64% hits; AID 1267;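 active means percent activation of the STAT3 luciferase reporter above a set limit taken from the earlier primary screen, cut at about 130% in these data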
NFkB act 2: NF-kappaB activation in STAT3 activator counter-screen; 1,200 compounds, 11% hits; AID 1309; human cells, NF-kappaB reporter activation; activation (% of control), % at 5.7 µM; shares compounds with STAT3 act-1; in the data active means activation above about 120%;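 further: reporter induced by TNF-alpha stimulation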
STAT1 act: STAT1 activation in STAT3 activator counter-screen; 1,200 compounds, 13% hits; shares compounds with STAT3 act-1; NIH 3T3 STAT1-luciferase reporter, IFN-gamma, luminescence; activation (% of control), % at 5.7 µM; AID 1318;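 active means activation above the solvent-only control well mean plus 3 SD, set per screening run, cut at about 120% in these data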
PPC-1 tox: kills PPC-1 cells; shares compounds with PPC-1+TRAIL kill; PPC-1 viability, ATPlite luminescence, overnight; cytotoxicity, % at 5 µM; 1,200 compounds, 50% hits; AID 1447;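 active means reconfirmed compounds whose average cytotoxicity reaches 50% or more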
HSP90 confirm: confirmation of HSP90 inhibitors. shares compounds with HSP90 refold inh. rabbit reticulocyte lysate, luciferase refolding luminescence, 3 h. inhibition, % at 5.9 µM. 2,300 compounds, 64% hits. AID 1846; in the data active means inhibition above about 18%
luciferase ctr: blocks native firefly luciferase in HSP90 counter-screen | AID 1847 | inhibition, % at 5.9 µM | purified native firefly luciferase, luminescence | 2,300 compounds, 48% hits | shares compounds with HSP90 refold inh;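 active means inhibition above the mean inhibition of all tested sample wells plus 3 SD, cut at about 10% in these data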
Target sequence (P08659 whole entry, looked up): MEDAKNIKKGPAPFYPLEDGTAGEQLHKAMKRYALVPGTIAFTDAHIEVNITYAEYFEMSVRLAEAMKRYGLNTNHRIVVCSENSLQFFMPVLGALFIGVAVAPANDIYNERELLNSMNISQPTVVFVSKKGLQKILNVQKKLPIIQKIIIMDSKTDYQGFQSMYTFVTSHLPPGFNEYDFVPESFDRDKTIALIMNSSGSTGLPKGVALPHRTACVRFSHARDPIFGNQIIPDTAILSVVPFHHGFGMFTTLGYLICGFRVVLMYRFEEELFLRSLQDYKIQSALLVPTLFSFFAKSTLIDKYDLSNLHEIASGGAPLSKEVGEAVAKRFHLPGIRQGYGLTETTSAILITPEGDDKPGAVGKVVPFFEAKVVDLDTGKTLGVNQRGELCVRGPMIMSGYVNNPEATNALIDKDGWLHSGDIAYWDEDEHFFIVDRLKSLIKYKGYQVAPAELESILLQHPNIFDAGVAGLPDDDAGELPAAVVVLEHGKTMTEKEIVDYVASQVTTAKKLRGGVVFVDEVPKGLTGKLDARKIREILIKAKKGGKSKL
Numbers stand for hits; - = inactive; . = no result shown. Most compounds without a hit are left out; they make up all but 2.3% or so of the library.

SMILES | HSP90 refold inh | STAT3 blocker | PPC-1+TRAIL kill | STAT3 act-1 | TRAIL sens C8 | STAT1 inh | STAT3 act-2 | NFkB act 2 | STAT1 act | others
COc1ccc2nc(N=Nc3c(O)ccc4ccccc34)sc2c1 | - | - | - | 136.7 | . | - | - | - | -
CCN(CC)c1nc(NNC(=O)c2ccccc2)nc(N(CC)CC)n1 | . | . | . | . | - | . | . | . | .
Cc1nc(NC(=O)CC(C)C)sc1-c1csc(Nc2ccc(Cl)cc2)n1 | - | - | - | 141.3 | - | - | - | - | -
COc1cccc(-c2nc(N3CC(C)CC(C)C3)c3ccccc3n2)c1O (centres undefined) | - | - | - | 138 | - | - | - | - | -
O=C(O)c1cc(OCc2ccccc2)cc(OCc2ccccc2)c1 | - | . | . | . | - | . | . | . | .
CC1=C(CC(=O)c2ccccc2)C(=O)c2ccccc2C1=O | 17 | - | - | 138 | - | - | 143 | - | - | HSP90 confirm=-;luciferase ctr=-
Fc1ccc(-n2nnc(-c3ccccc3Cl)n2)cc1 | - | . | . | . | - | . | . | . | .
COCCN(C(=O)c1cc(OC)c(OC)c(OC)c1)c1c(N)n(Cc2ccccc2)c(=O)[nH]c1=O | - | - | - | - | - | - | . | . | . | PPC-1 tox=-
Cc1noc(/C=C/N(C)C)c1S(=O)(=O)N1CCc2ccccc21 | - | - | - | 151 | - | - | 139 | - | -
CCOC(=O)c1cc(-c2ccccc2)sc1NC(=O)C(C)Sc1nnnn1C (centres undefined) | - | - | - | - | - | - | . | . | .
CCOC(=O)c1cc(NC(=O)NCc2ccco2)c(C)nc1C | - | - | - | - | - | - | . | . | .
COc1ccc(-c2cc(C(=O)Nc3cc(OC)c(OC)c(OC)c3)[nH]n2)c(C)c1 | . | . | . | . | - | . | . | . | .
COc1cccc(NC(=O)c2nc(SC)ncc2Cl)c1 | - | . | . | . | - | . | . | . | .
Cn1c2ccc(Cl)cc2c2nc3ccccc3nc21 | - | - | - | 173 | - | - | 173 | - | 131 | PPC-1 tox=-
COc1ccc(S(=O)(=O)Nc2nc3ccccc3s2)cc1OC | - | - | - | 154 | - | - | 142 | - | -
CCN(CC)CCN(Cc1cc2cc3c(cc2[nH]c1=O)OCCO3)C(=S)NC | - | . | . | . | - | . | . | . | .
CN1CCN(c2nc3ccccc3nc2NS(=O)(=O)c2ccc(Br)cc2)CC1 | . | . | . | . | - | . | . | . | .
COc1ccc(OC)c(C2/C(=C(\O)c3ccc4c(c3)OCCO4)C(=O)C(=O)N2CC2CCCO2)c1 (centres undefined) | - | . | . | . | - | . | . | . | .
O=Cc1ccc(-c2ccc(F)cc2)o1 | - | - | - | - | - | - | . | . | .
NCCN1C(=O)c2ccccc2C1(O)c1ccc(Cl)cc1 (centres undefined) | . | . | . | . | - | . | . | . | .
CCCc1cc2c(=O)c(-c3nc4ccccc4s3)c(COCC(=O)O)oc2cc1O | - | - | - | 151.2 | - | - | 146.5 | - | -
CCCCn1c2c(c(=N)c3ccccc31)CCC2 | - | . | - | . | - | . | . | . | .
COc1ccc(N)cc1-n1cnnn1 | - | - | - | - | - | - | . | . | .
CC(=O)Oc1c(S(=O)(=O)c2ccc(C)cc2)c(C)nn1C(C)(C)C | - | - | - | - | - | - | . | . | .
Cc1nc2c(oc3ccccc32)c(=O)o1 | - | - | - | 174 | - | - | 159 | - | -
SMILES | HSP90 refold inh | STAT3 blocker | PPC-1+TRAIL kill | STAT3 act-1 | TRAIL sens C8 | STAT1 inh | STAT3 act-2 | NFkB act 2 | STAT1 act | others
COc1ccc(OC)c(NC(=O)c2cc3ccccc3o2)c1 | - | - | - | 136.1 | - | - | - | - | -
O=C/C(=C\Nc1ccc(Cl)cn1)c1nc2ccccc2o1 | - | - | - | 137 | - | - | - | - | -
COc1cc(C(=O)Nc2nc3ccccc3[nH]2)cc(OC)c1OC | - | - | - | - | - | - | . | . | .
CSc1ccc(S(=O)(=O)NC2CCCCCC2)cc1 | - | - | - | - | - | - | . | . | . | PPC-1 tox=-
Cc1cc(C)n(-c2nc3ccccc3c(=O)n2OCc2ccc(Cl)cc2)n1 | - | - | - | 145 | - | - | - | - | -
COc1ccc(N(C(=O)c2ccco2)C(C(=O)NC2CCCC2)c2ccncc2)cc1OC (centres undefined) | - | . | . | . | - | . | . | . | .
O=C(CC1C[C@H](C(=O)N2CCCCC2)[C@@]2(CCc3ccccc3)c3[nH]c4ccccc4c3CCN2C1=O)NCCC1=CCCCC1 (some centres undefined) | . | . | . | . | - | . | . | . | .
CC(=O)n1cc(C2C(=O)CCCC2=O)c2ccccc21 | - | - | - | 140 | - | - | - | - | -
CCc1cccc(C)c1NC(=S)N1CCCC1C(=O)O (centres undefined) | - | - | - | - | - | - | . | . | .
N#Cc1c(C(F)(F)F)cc(C2CC2)nc1N1CCCC1 | - | - | - | 148 | - | - | - | - | -
Cc1oc(/N=C/c2ccc(Cl)cc2)c(C#N)c1C | - | - | - | 145.6 | - | - | 136.4 | - | -
Nn1cnnc1N/N=C\c1ccc(-c2ccccc2[N+](=O)[O-])o1 | 76 | - | - | 147 | - | - | - | - | - | HSP90 confirm=-;luciferase ctr=-
Cc1cccc(NS(=O)(=O)c2ccc(C)c(C(=O)OCC(=O)Nc3cc(C)on3)c2)c1 | - | - | - | 140 | - | - | 140 | - | - | PPC-1 tox=-
N#CC1=C(N)Oc2n[nH]c(-c3cccs3)c2C1c1cccs1 (centres undefined) | 34 | - | - | 176 | - | - | - | - | - | HSP90 confirm=-;luciferase ctr=-
Cc1ccc(CN2CCN(CC3CC4C=CC3C4)CC2)cc1 (centres undefined) | - | - | - | - | - | - | . | . | . | PPC-1 tox=-
CC(C)c1ccc(C2NC(=O)NC3=C2CCc2ccccc23)cc1 (centres undefined) | - | - | - | - | - | - | . | . | .
O=C(O)c1ccc(NC2=C/C(=N/S(=O)(=O)c3ccccc3)c3ccccc3C2=O)cc1 | 86 | - | - | 155 | - | - | - | - | - | HSP90 confirm=93;luciferase ctr=-
CCCn1c(NC(=O)c2ccccc2)nc2ccccc21 | - | - | - | 137 | - | - | - | - | - | PPC-1 tox=-
Cc1ccccc1-c1cc2c(nn1)-c1ccccc1C2=O | 74 | - | - | 145 | 55 | - | 141 | - | - | PPC-1 tox=-;HSP90 confirm=-;luciferase ctr=-
O=C(NC1CCCCC1)C(c1ccccc1)N(Cc1ccc2c(c1)OCO2)C(=O)c1cnsn1 (centres undefined) | - | - | - | - | - | - | . | . | . | PPC-1 tox=-
O=S(=O)(Nc1nc2ccccc2nc1N1CCc2ccccc2C1)c1ccc(Cl)cc1 | - | - | - | 136 | - | - | - | - | -
